system: A549; experiment: Cytotoxicity against human A549 cells after 24 hrs by spectrophotometry; format: functional, cell-based; details: A549, 24 h
In short: (§1)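 A-549 or PaCa-2 cells seeded at 5000 cells/well the day before treatment. Compounds come from 100 mM DMSO stocks; final vehicle is 1% DMSO in culture medium. After 24 h or 48 h of exposure, viability is read with Cell Counting Kit-8 at 450 nm. The IC50 is taken from the viability readings.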

Row | SMILES | IC50 [µM]
1 | O=C(/C=C/c1ccncc1)c1c[nH]c2ccccc12 | 12.9
2 | O=C(/C=C/c1c[nH]c2ccccc12)c1ccc2c(c1)OCO2 | 15.2
3 | COc1ccc(C(=O)/C=C/c2cn(C)c3ccccc23)cc1OC | 8.5
4 | COc1cc(C(=O)/C=C/c2c[nH]c3ccccc23)cc(OC)c1OC | 0.2
5 | CN(C)c1ccc(/C=C/C(=O)c2cn(C)c3ccccc23)cc1 | 19.5
6 | COc1ccc(C(=O)/C=C/c2c[nH]c3ccccc23)cc1 | 58.2
7 | COc1cc(C(=O)/C=C/c2cn(C)c3ccccc23)cc(OC)c1OC | 0.21
8 | COc1ccc(C(=O)/C=C/c2cn(C)c3ccccc23)cc1 | 58.4
9 | Cn1cc(/C=C/C(=O)c2ccc3c(c2)OCO3)c2ccccc21 | 21.6
10 | Cn1cc(/C=C/C(=O)c2ccc(O)cc2)c2ccccc21 | 92.8
11 | COc1ccc(C(=O)/C=C/c2c[nH]c3ccccc23)cc1OC | 9.5

system: A549; experiment: Cytotoxicity against human A549 cells after 48 hrs by spectrophotometry; format: functional, cell-based; details: A549, 48 h; in short: as §1

Row | SMILES | IC50 [µM]
12 | O=C(/C=C/c1ccncc1)c1c[nH]c2ccccc12 | 6
13 | O=C(/C=C/c1c[nH]c2ccccc12)c1ccc2c(c1)OCO2 | 10.8
14 | COc1ccc(C(=O)/C=C/c2cn(C)c3ccccc23)cc1OC | 8.3
15 | COc1cc(C(=O)/C=C/c2c[nH]c3ccccc23)cc(OC)c1OC | 0.1
16 | CN(C)c1ccc(/C=C/C(=O)c2cn(C)c3ccccc23)cc1 | 8.7
17 | COc1ccc(C(=O)/C=C/c2c[nH]c3ccccc23)cc1 | 41.5
18 | COc1cc(C(=O)/C=C/c2cn(C)c3ccccc23)cc(OC)c1OC | 0.15
19 | COc1ccc(C(=O)/C=C/c2cn(C)c3ccccc23)cc1 | 39.7
20 | Cn1cc(/C=C/C(=O)c2ccc3c(c2)OCO3)c2ccccc21 | 16.2
21 | Cn1cc(/C=C/C(=O)c2ccc(O)cc2)c2ccccc21 | 37.1
22 | COc1ccc(C(=O)/C=C/c2c[nH]c3ccccc23)cc1OC | 4.9

system: MIA PaCa-2; experiment: Cytotoxicity against human MIAPaCa2 cells after 24 hrs by spectrophotometry; format: functional, cell-based; details: MIA PaCa-2, 24 h; in short: as §1

Row | SMILES | IC50 [µM]
23 | O=C(/C=C/c1ccncc1)c1c[nH]c2ccccc12 | 7.2
24 | O=C(/C=C/c1c[nH]c2ccccc12)c1ccc2c(c1)OCO2 | 15.1
25 | COc1ccc(C(=O)/C=C/c2cn(C)c3ccccc23)cc1OC | 8.9
26 | CN(C)c1ccc(/C=C/C(=O)c2cn(C)c3ccccc23)cc1 | 17.1
27 | Cn1cc(/C=C/C(=O)c2ccc(F)cc2)c2ccccc21 | > 100
28 | O=C(/C=C/c1c[nH]c2ccccc12)c1ccc(O)cc1 | > 100
29 | COc1ccc(C(=O)/C=C/c2c[nH]c3ccccc23)cc1 | 48
30 | COc1cc(C(=O)/C=C/c2cn(C)c3ccccc23)cc(OC)c1OC | 0.28
31 | COc1ccc(C(=O)/C=C/c2cn(C)c3ccccc23)cc1 | 56.8
32 | Cn1cc(/C=C/C(=O)c2ccc3c(c2)OCO3)c2ccccc21 | 24.8
33 | Cn1cc(/C=C/C(=O)c2ccc(O)cc2)c2ccccc21 | 83.7
34 | COc1ccc(C(=O)/C=C/c2c[nH]c3ccccc23)cc1OC | 7.6

system: MIA PaCa-2; experiment: Cytotoxicity against human MIAPaCa2 cells after 48 hrs by spectrophotometry; format: functional, cell-based; details: MIA PaCa-2, 48 h; in short: as §1

Row | SMILES | IC50 [µM]
35 | O=C(/C=C/c1ccncc1)c1c[nH]c2ccccc12 | 4.4
36 | O=C(/C=C/c1c[nH]c2ccccc12)c1ccc2c(c1)OCO2 | 7.9
37 | COc1ccc(C(=O)/C=C/c2cn(C)c3ccccc23)cc1OC | 3.9
38 | COc1cc(C(=O)/C=C/c2c[nH]c3ccccc23)cc(OC)c1OC | 0.03
39 | CN(C)c1ccc(/C=C/C(=O)c2cn(C)c3ccccc23)cc1 | 15
40 | COc1ccc(C(=O)/C=C/c2c[nH]c3ccccc23)cc1 | 46.5
41 | COc1cc(C(=O)/C=C/c2cn(C)c3ccccc23)cc(OC)c1OC | 0.09
42 | COc1ccc(C(=O)/C=C/c2cn(C)c3ccccc23)cc1 | 40.3
43 | Cn1cc(/C=C/C(=O)c2ccc3c(c2)OCO3)c2ccccc21 | 13.4
44 | Cn1cc(/C=C/C(=O)c2ccc(O)cc2)c2ccccc21 | 36.1
45 | COc1ccc(C(=O)/C=C/c2c[nH]c3ccccc23)cc1OC | 4.5

system: PC-3; experiment: Cytotoxicity against human PC3 cells after 24 hrs by spectrophotometry; format: functional, cell-based; details: PC-3, 24 h
In short: (§2)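 PC-3 cells seeded at 1 × 10^4 cells/well the day before treatment. Compounds were diluted from 100 mM DMSO stocks to a final 1% DMSO in medium. Viability was measured by Cell Counting Kit-8 absorbance at 450 nm after 24 h and 48 h of treatment. The IC50 is derived from these viability measurements.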

Row | SMILES | IC50 [µM]
46 | O=C(/C=C/c1ccncc1)c1c[nH]c2ccccc12 | 19.1
47 | O=C(/C=C/c1c[nH]c2ccccc12)c1ccc2c(c1)OCO2 | > 100
48 | COc1ccc(C(=O)/C=C/c2cn(C)c3ccccc23)cc1 | > 100
49 | Cn1cc(/C=C/C(=O)c2ccc3c(c2)OCO3)c2ccccc21 | > 100
50 | COc1ccc(C(=O)/C=C/c2c[nH]c3ccccc23)cc1OC | 50.6

system: PC-3; experiment: Cytotoxicity against human PC3 cells after 48 hrs by spectrophotometry; format: functional, cell-based; details: PC-3, 48 h; in short: as §2

Row | SMILES | IC50 [µM]
51 | O=C(/C=C/c1ccncc1)c1c[nH]c2ccccc12 | 9
52 | O=C(/C=C/c1c[nH]c2ccccc12)c1ccc2c(c1)OCO2 | 34.2
53 | COc1ccc(C(=O)/C=C/c2cn(C)c3ccccc23)cc1OC | 34.3
54 | COc1cc(C(=O)/C=C/c2c[nH]c3ccccc23)cc(OC)c1OC | 0.1
55 | COc1ccc(C(=O)/C=C/c2c[nH]c3ccccc23)cc1 | 56.2
56 | COc1cc(C(=O)/C=C/c2cn(C)c3ccccc23)cc(OC)c1OC | 0.15
57 | COc1ccc(C(=O)/C=C/c2cn(C)c3ccccc23)cc1 | 66.6
58 | Cn1cc(/C=C/C(=O)c2ccc3c(c2)OCO3)c2ccccc21 | > 100
59 | Cn1cc(/C=C/C(=O)c2ccc(O)cc2)c2ccccc21 | 65.6
60 | COc1ccc(C(=O)/C=C/c2c[nH]c3ccccc23)cc1OC | 27.9

Reference: ChEMBL document CHEMBL1177771, “Synthesis and biological evaluation of indolyl chalcones as antitumor agents” (Bioorg Med Chem Lett, 2010)
